The nature of series [1]: liver microsome stability, rat. As to conditions: rat liver microsomes. The class given is in vitro ADME.
In series [2] the target is T1, intracellular pools of IDE (Mus musculus, UniProt Q9JHR7).
T1 sequence (Q9JHR7 1-1019): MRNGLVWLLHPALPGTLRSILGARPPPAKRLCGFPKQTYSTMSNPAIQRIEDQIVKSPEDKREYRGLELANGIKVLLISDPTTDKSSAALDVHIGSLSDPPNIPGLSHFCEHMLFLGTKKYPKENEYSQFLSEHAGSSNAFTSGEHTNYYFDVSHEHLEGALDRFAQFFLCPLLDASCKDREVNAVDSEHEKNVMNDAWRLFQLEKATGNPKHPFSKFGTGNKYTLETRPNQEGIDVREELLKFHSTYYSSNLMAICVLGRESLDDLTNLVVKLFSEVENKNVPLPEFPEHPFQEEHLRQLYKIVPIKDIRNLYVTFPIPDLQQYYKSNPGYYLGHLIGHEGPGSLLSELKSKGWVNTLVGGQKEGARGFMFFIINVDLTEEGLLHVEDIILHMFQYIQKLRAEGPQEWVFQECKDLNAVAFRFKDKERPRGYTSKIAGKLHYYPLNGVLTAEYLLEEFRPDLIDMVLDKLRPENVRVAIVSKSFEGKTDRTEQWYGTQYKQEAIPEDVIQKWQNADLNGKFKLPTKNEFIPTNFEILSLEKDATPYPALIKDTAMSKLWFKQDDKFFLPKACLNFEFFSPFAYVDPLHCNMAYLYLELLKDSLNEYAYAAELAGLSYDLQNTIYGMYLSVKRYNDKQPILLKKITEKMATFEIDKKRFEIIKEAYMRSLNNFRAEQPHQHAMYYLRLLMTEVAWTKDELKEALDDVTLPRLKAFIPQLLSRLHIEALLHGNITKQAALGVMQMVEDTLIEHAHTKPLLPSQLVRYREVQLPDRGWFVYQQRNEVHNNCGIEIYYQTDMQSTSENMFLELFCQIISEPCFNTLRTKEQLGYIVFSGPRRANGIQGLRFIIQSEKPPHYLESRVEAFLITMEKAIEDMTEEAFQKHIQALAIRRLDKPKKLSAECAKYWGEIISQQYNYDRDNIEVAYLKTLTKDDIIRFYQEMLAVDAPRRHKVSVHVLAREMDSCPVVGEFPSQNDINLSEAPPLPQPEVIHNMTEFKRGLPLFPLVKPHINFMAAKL
Put plainly: intracellular IDE activity in BV-2 cells. The class given is cell-based. As to conditions: 30 μM, 16 h, cell extracts. The method, boiled down: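 BV-2 cells were treated 16 h with 30 μM compound, then conditioned medium was collected. Cells were washed in PBS, lysed hypotonically in 50 mM Tris-HCl at 4 °C, extruded through a needle and centrifuged. Extracts were diluted 1:200 (v:v). Activity was measured by avidin-agarose precipitation Aß degradation assay with FAßB. Mean ± SEM, 3 replications.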

The target of series [3] is T2, WT-IDE (Homo sapiens, UniProt P14735).
T2 sequence (P14735 1-1019): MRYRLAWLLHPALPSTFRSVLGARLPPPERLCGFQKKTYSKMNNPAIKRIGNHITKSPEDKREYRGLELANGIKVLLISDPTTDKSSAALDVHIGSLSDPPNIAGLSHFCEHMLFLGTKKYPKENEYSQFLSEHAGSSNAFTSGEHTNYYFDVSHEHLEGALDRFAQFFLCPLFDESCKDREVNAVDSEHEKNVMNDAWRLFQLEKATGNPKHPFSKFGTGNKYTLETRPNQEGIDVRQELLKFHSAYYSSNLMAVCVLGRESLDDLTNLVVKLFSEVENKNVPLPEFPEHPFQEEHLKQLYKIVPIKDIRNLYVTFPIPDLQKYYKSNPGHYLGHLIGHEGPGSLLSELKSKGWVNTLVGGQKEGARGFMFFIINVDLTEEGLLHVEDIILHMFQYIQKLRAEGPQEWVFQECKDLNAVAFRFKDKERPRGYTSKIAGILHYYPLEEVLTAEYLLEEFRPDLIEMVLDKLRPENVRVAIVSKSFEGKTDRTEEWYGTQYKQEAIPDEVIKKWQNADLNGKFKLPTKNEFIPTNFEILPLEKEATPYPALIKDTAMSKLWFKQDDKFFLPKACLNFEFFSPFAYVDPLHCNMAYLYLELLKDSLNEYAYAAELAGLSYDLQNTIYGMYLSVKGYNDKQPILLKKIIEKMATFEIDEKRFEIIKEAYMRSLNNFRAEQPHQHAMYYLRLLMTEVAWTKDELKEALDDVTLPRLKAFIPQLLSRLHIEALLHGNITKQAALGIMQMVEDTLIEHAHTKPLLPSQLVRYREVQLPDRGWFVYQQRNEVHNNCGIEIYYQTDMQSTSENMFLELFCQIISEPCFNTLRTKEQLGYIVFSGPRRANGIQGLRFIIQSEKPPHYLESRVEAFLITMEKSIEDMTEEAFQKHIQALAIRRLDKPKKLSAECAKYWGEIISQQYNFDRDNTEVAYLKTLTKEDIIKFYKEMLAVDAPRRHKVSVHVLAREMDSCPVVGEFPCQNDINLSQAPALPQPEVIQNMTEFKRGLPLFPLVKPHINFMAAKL
Briefly: kinetics of irreversible inhibition. The class given is biochemical. The method, boiled down: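 Recombinant WT-IDE (2 nM) and FRET1 substrate (5 μM) were monitored continuously at 3-s intervals, starting immediately after adding inhibitor at several concentrations. Curve fits gave observed rate constants, which were plotted against inhibitor concentration. A hyperbolic fit gave kinhib and KM. LE was taken as ΔG/heavy atoms using KM; SEI as pKM/tPSA/100 Å2.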

In series [4] the target is T3, IDE (Homo sapiens, UniProt P14735).
T3 sequence (P14735 1-1019): T2 sequence (P14735 1-1019)
Put plainly: insulin degradation, homogeneous time-resolved fluorescence-based assay. As to conditions: read-out: IC50^app in vitro, insulin; insulin as substrate; n=4. The class given is biochemical.

The subject of series [5] is HEK-293 cells. Briefly: luminescence-based HEK cell viability. On the set-up: species or system human. To be noted: up to 100 μM.

Turning to `O=c1c2cc(F)ccc2sn1-c1cc(S(=O)(=O)N2CCOCC2)ccc1N1CCOCC1` [Compound 8, 5-fluoro-2-(2-morpholin-4-yl-5-morpholin-4-ylsulfonylphenyl)-1,2-benzothiazol-3-one], in series [1], the “Liver microsome stability, Rat” value is reported as 50 min. For the same molecule, in series [2], the “inhibition of intracellular pools of IDE in BV-2 cells” value was “does not affect”. In addition, the kinhib is 13.4 ± 2.7 (n=5) min^−1 in series [3] (Table 3, n=5) and 13.4 min⁻¹ in series [3] (WT-IDE 2 nM, FRET1 5 μM, rate constant of irreversible step). For the same molecule, the “LE (ligand efficiency, ΔG/HA)” value in series [3] (calculated using KM value) is given as 0.234 kcal mol^−1 HA^−1. Besides, the IC50 in series [4] stood at 82 ± 20.2 nM. In series [5], the toxicity in cells result is “no toxicity”.

For orientation: IC50 means the point on the concentration scale where inhibition reaches its midpoint.
